The list is not random: actives were taken first. Their share in the collection is about 1.6%.
RAD54 branch: inhibitors of human RAD54 branch migration, primary screen, biochemical, fluorescence, single point. DNA repair and recombination protein RAD54-like (Homo sapiens), Q92698. RAD54 Holliday junction branch migration, FAM/BHQ fluorescence. inhibition, % at 10.4 µM. actives 0.14% (n = 360,000);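 active = mean normalized replicate activity at least 40 and at least half of replicates scoring 40 or more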;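 note: 0% = median of neutral control wells and 100% = median of positive control wells; inhibitors cause a drop in the FAM fluorescence signal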
dFosB act: activators of delta FosB homodimer, primary screen, biochemical, fluorescence polarization, TAMRA-CDK5 oligo, single point | Protein FosB (Mus musculus), P13346 | purified delta FosB; percent of positive-control signal above neutral wells | activation, % at 25 µM | actives 0.99% (n = 340,000) | AID 493131, 2011;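 active = mean activation above about 17%, with every replicate also reaching it, limit read from the data, passing the limit was not always enough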
Target sequence (P13346 whole entry, looked up): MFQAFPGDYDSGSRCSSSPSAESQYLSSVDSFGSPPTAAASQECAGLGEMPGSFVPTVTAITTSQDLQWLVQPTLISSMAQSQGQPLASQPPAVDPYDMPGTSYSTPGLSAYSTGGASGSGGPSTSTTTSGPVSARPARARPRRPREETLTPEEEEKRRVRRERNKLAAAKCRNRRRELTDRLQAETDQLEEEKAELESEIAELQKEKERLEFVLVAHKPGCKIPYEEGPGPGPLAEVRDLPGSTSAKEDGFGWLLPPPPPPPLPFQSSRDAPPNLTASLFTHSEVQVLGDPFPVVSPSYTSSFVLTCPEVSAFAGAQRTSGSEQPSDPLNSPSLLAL
SR-BI HDL uptake: inhibitors of SR-BI mediated HDL lipid uptake, primary screen, ldlA[mSR-BI] cells, fluorescence, single point. ldlA[mSR-BI] CHO cells, DiI-HDL uptake fluorescence, 3 h. inhibition, % at 12.5 µM. actives 0.96% (n = 320,000);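 active = mean replicate inhibition of at least 70% and a set share of replicates each scoring 70 or more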;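 note: 0% = median of neutral control wells and 100% = median of positive control wells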
PvdQ acylase: P. aeruginosa PvdQ acylase inhibitors, primary screen, biochemical, fluorescence, plate reader and imaging, single point | PvdQ acylase [Pseudomonas aeruginosa LESB58] | actives 0.063% (n = 340,000) | AID 488965, 2010 | inhibition, % at 10 µM | purified PvdQ acylase; in the data active = inhibition above about 30%, passing the limit was not always enough;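 note: 0% = vehicle neutral wells and 100% = reference inhibitor wells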
SR-BI DiI-HDL act: activators of SR-BI mediated DiI-HDL uptake, primary screen, ldlA[mSR-BI] CHO cells, DiI fluorescence. AID 504775, 2011. activation, % at 12.5 µM. 3 h; 100 = double the neutral-control signal. actives 0.096% (n = 320,000);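 active = mean replicate activation of at least 60% and every replicate at or above 60%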;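 note: 0% = median plate neutral-control signal and 100% = twice that signal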
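Assay system: LDL receptor-deficient CHO ldlA cells overexpressing murine SR-BI / Medium: BSA-supplemented, HEPES-buffered Ham's F12, pH 7.4 / Probe or stimulus: DiI-labelled HDL at 10 µg/mL final / Timing: compound with DiI-HDL co-incubation, 3 h at 37 °C / Technique: bottom-read cell fluorescence after medium removal, ex 550/em 595 nm / Measure: HDL uptake via cellular fluorescence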
S100A4 MyoIIA: inhibitors of S100A4-myosin IIA peptide binding, primary screen, biochemical, fluorescence polarization, TAMRA-MyoIIA peptide; Protein S100-A4 (Homo sapiens), P26447; actives 0.14% (n = 360,000); AID 652163, 2013; inhibition, % at 10.7 µM;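 active = mean inhibition of at least 70% across replicates, with every replicate also reaching that level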
Target sequence (P26447 whole entry, looked up): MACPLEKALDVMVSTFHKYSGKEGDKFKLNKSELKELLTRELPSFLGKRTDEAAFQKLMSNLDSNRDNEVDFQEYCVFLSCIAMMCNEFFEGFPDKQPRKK
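Test system: S100A4 monomer protein; Medium: HEPES pH 7.2 with CaCl2, KCl, NaCl, DTT, Triton; Probe or stimulus: TAMRA-labelled myosin IIA heavy-chain peptide probe, 5 nM; Doses: one dose per compound; Times: polarization read 5 min after assay mix addition, stable 5–60 min; Benchmarks: neutral control DMSO, positive control TFP.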
* hit, by the source's call.

O=C(O)C(Br)CBr (stereo unspecified) was read as RAD54 branch 0, dFosB act -2, SR-BI HDL uptake -8, PvdQ acylase -8, SR-BI DiI-HDL act 8 and S100A4 MyoIIA 100*.
For NC1(C(=O)O)CCCc2ccc(N(CCCl)CCCl)cc21 (stereo unspecified) the results were RAD54 branch 3, dFosB act -8, SR-BI HDL uptake -9, PvdQ acylase -13, SR-BI DiI-HDL act 9 and S100A4 MyoIIA 1.
`COC(=O)[C@H]1[C@H](CO)[C@H]2Cn3c(ccc(-c4ccccc4)c3=O)[C@@H]1N2CC1CCCCC1` gave RAD54 branch -3 and S100A4 MyoIIA 1.
`Cc1cccc(S(=O)(=O)N2[C@@H]3c4ccc(-c5ccccc5)c(=O)n4C[C@H]2[C@H](CO)[C@H]3C(=O)O)c1` gave RAD54 branch 2 and S100A4 MyoIIA 2.
`C[C@]12CCC3C(CC[C@H]4C[C@@H](O)CC[C@]34C)C1CC[C@@H]2OC(=O)[C@H](N)CCCCN` (stereo partly specified) gave RAD54 branch 66*, dFosB act -45, SR-BI HDL uptake 10, PvdQ acylase -6, SR-BI DiI-HDL act -10 and S100A4 MyoIIA -4.
Screening CC/C(CC(c1ccccc1)c1c(O)c2ccccc2oc1=O)=N\NC(N)=S (stereo unspecified) returned dFosB act 0, SR-BI HDL uptake 80*, PvdQ acylase -11 and SR-BI DiI-HDL act -80.
Screening N=C1c2ccccc2CN1NC(=O)C1CC1 returned dFosB act 4, SR-BI HDL uptake -66, PvdQ acylase 8 and SR-BI DiI-HDL act 66*.
CCNc1cc(N2CCN(C)CC2)ccc1[N+](=O)[O-] was read as RAD54 branch 14, dFosB act 7, SR-BI HDL uptake -10, PvdQ acylase -9, SR-BI DiI-HDL act 10 and S100A4 MyoIIA 2.
For CN1CCN(c2ccc([N+](=O)[O-])c3no[n+]([O-])c23)CC1 the results were RAD54 branch -334, dFosB act 4, SR-BI HDL uptake -22, PvdQ acylase -7, SR-BI DiI-HDL act 22 and S100A4 MyoIIA 112*.
`COc1ccc(C#Cc2ccc([C@H]3[C@H](CO)N4CCCCN(C(=O)Cc5ccncc5)C[C@@H]34)cc2)cc1` gave RAD54 branch -6 and S100A4 MyoIIA -10.
Screening CN1CCC(N(C)c2ncnc3ccc(Br)cc23)CC1 returned RAD54 branch 10, dFosB act -3, SR-BI HDL uptake -34, PvdQ acylase -5 and SR-BI DiI-HDL act 34.
For CNc1ccc2nc3ccccc3[n+](C)c2c1 the results were RAD54 branch 98*, dFosB act -213, SR-BI HDL uptake 3, PvdQ acylase -10, SR-BI DiI-HDL act -3 and S100A4 MyoIIA active.
`COC(=O)C(O)(c1ccc(N=Cc2ccccc2O)c(C)c1)C(F)(F)F` (stereo unspecified) gave RAD54 branch 2, dFosB act -2, SR-BI HDL uptake 11, PvdQ acylase -20 and SR-BI DiI-HDL act -11.
For O=[N+]([O-])c1ccc(N2CCNCC2)c(Cl)c1 the results were dFosB act -1, SR-BI HDL uptake 78*, PvdQ acylase 7, SR-BI DiI-HDL act -78 and S100A4 MyoIIA -1.
For O=C(N/N=C/c1c(O)n(C2CC2)c(=S)[nH]c1=O)c1ccccc1O the results were dFosB act -2, SR-BI HDL uptake 92*, PvdQ acylase 16 and SR-BI DiI-HDL act -92.
`O=C(Cc1ccccc1)N1C[C@@H]2[C@H](c3ccccc31)[C@@H](CO)N2Cc1ccccc1` gave RAD54 branch 10 and S100A4 MyoIIA 3.
`CCN(CC)c1ccc(N=Cc2c(O)n(-c3cc(OC)ccc3OC)c(=O)[nH]c2=O)cc1` gave RAD54 branch -29, dFosB act 0, SR-BI HDL uptake 91*, PvdQ acylase 1 and SR-BI DiI-HDL act -91.
`O=C(Cc1ccccc1)N1CC2(C1)[C@H](c1ccccc1)[C@@H](CO)N2Cc1cccc(F)c1` gave S100A4 MyoIIA 1.
For COc1cc2c(ccc3c4cc(OC)c(OC)cc4c[n+](C)c23)cc1O the results were dFosB act 33*, SR-BI HDL uptake 33, PvdQ acylase -12, SR-BI DiI-HDL act -33 and S100A4 MyoIIA -2.
Screening CN1CCC(n2nccc2N)CC1 returned RAD54 branch 10, dFosB act 2, SR-BI HDL uptake -15, PvdQ acylase -7 and SR-BI DiI-HDL act 15.
`CN1CCN(c2cccc3c2C(=O)c2ccccc2C3=O)CC1` gave RAD54 branch 79*, dFosB act 14, SR-BI HDL uptake 15, PvdQ acylase -8, SR-BI DiI-HDL act -15 and S100A4 MyoIIA 2.
For N#Cc1cccc(-c2ccc([C@H]3[C@H]4CN(C(=O)Cc5cccnc5)CCCCN4[C@H]3CO)cc2)c1 the results were RAD54 branch 4 and S100A4 MyoIIA -32.
For CC=Cc1ccc2n(c1=O)C[C@@H]1[C@@H](CO)[C@H](C(=O)OC)[C@H]2N1S(=O)(=O)c1cccc(C)c1 (mixture of isomers) the results were RAD54 branch 16 and S100A4 MyoIIA 6.
For O=C(Cc1ccccc1)N1CCCCN2[C@@H](CO)[C@@H](c3ccc(-c4ccccc4)cc3)[C@@H]2C1 the results were RAD54 branch -7 and S100A4 MyoIIA -28.
For O=P(Nc1ccccc1)(Oc1ccccc1)Oc1ccccc1 the results were RAD54 branch -2, dFosB act -14, SR-BI HDL uptake 3, PvdQ acylase -14, SR-BI DiI-HDL act -3 and S100A4 MyoIIA 1.
For CCN1/C(=C/C=C/C2=[N+](CC)c3ccccc3C2(C)C)C(C)(C)c2ccccc21 the results were RAD54 branch inactive and S100A4 MyoIIA active.
`COc1ccc(Cn2c(N)c(C(=O)NCc3ccco3)c3nc4ccccc4nc32)cc1OC` gave RAD54 branch -16, dFosB act -2, SR-BI HDL uptake -13, PvdQ acylase -23 and SR-BI DiI-HDL act 13.
Nc1c(C(=O)NCc2ccco2)c2nc3ccccc3nc2n1CCN1CCCCC1 was read as RAD54 branch 75*, dFosB act inconclusive, SR-BI HDL uptake 1, PvdQ acylase -5 and SR-BI DiI-HDL act -1.
